TDP2 inh = blocks human TDP2 phosphodiesterase activity; O95551; 0.34% of 370,000 active; recombinant TDP2, T5PNP hydrolysis, p-nitrophenol absorbance 415 nm; AID 720702; inhibition, % at 12.8 µM;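 active = inhibition above the mean of all tested compounds plus 3 SD, set per campaign, cut at about 25% in these data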;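 also: 0% = DMSO with enzyme and 100% = buffer with substrate but no TDP2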
Target sequence (O95551 whole entry, looked up): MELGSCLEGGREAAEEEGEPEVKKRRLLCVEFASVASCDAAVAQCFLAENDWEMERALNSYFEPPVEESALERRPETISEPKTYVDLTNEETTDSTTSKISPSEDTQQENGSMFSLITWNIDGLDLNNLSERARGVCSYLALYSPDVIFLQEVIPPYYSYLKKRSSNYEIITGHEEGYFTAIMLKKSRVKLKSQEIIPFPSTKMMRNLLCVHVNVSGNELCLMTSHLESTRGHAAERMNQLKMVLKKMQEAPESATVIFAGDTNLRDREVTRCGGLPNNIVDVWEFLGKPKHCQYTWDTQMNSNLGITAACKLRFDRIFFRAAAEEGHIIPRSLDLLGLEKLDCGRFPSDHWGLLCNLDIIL
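Test system: Human TDP2 enzyme | Reagent: 5 mM T5PNP | Compound dosing: 12.8 µM single point, 1% DMSO | Incubation: Enzyme reaction with compound for 2 h at 37 °C | Technique: p-Nitrophenol epi absorbance | Read-out: % inhibition relative to enzyme-containing and enzyme-free wells | Benchmarks: High control without enzyme, low control DMSO plus TDP2 | Replicates: Singlicate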
PAD4 inh = PAD4 (human) enzyme inhibition; AID 485272; recombinant PAD4, RCA probe fluorescence polarization; Q9UM07; 0.41% of 330,000 active; inhibition, % at 6.36 µM;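 active = percent inhibition above a cutoff equal to the mean of all tested compounds plus 3 SD, cut at about 15% in these data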;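 also: 0% = PAD4 with RCA probe and DMSO and 100% = probe without PAD4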
mABHD4 FP = inhibits mouse alpha/beta hydrolase domain 4; purified mABHD4, FP-Rh probe fluorescence polarization; Q8VD66; inhibition, % at 8.92 µM; 0.54% of 370,000 active;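 active = inhibition exceeding the mean over every tested compound plus 3 SD, cut at about 30% in these data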;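 also: 0% = plate median of compound wells and 100% = S159A mutant with DMSO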
Target sequence (Q8VD66 whole entry, looked up, the tested form may be a part): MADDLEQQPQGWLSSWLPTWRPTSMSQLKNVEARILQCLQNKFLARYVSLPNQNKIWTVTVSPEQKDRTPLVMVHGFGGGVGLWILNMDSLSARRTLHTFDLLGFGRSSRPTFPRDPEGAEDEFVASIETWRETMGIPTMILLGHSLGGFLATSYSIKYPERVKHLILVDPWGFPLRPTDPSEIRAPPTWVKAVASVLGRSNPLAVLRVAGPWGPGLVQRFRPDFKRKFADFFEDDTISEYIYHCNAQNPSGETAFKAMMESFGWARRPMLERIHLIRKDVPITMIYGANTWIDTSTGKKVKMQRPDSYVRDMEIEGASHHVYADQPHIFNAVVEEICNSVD
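assay system = mABHD4 protein | compound dosing = single nominal dose of 8.92 µM, 0.89% DMSO final | read-out basis = percent inhibition of probe binding, normalized to plate controls | schedule = Enzyme–compound pre-incubation 45 min, then probe 60 min, both 25 °C | detection = fluorescence polarization, excitation 525 nm, emission 598 nm, BODIPY TMR filters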
HTRA1 inhibitor = HTRA1 (human) protease inhibition | Q92743 | recombinant HTRA1, FP-rhodamine activity-based probe, fluorescence polarization | inhibition, % at 5.96 µM | 0.5% of 340,000 active; in the data active = inhibition above about 36%;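 also: 0% = enzyme with DMSO and 100% = wells lacking enzyme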
SIAE inh = blocks human sialic acid acetylesterase | Q9HAT2 | SIAE FP-Rh probe binding, fluorescence polarization | inhibition, % at 9.66 µM | 0.69% of 370,000 active | AID 1053197;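 active = inhibition above a cutoff: mean of compounds within the control limits plus 3 SD of those, cut at about 17% in these data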;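 also: 0% = plate median of compound wells and 100% = probe without SIAE protein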
TCR-CD3 inh = inhibitors of human TCR-CD3 interaction; TAMRA-labeled TCR probe fluorescence, biochemical; inhibition, % at 9.4 µM; 0.37% of 360,000 active;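 also: recombinant mutant TCR 2C K166C tagged with TAMRA read by polarization; 0% = receptor in buffer alone and 100% = receptor with positive control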
HTRA1 conf = HTRA1 (human) inhibition, confirmation; shares compounds with HTRA1 inhibitor; recombinant HTRA1, FP-rhodamine activity-based probe, fluorescence polarization; inhibition, % at 5.96 µM; 66% of 1,600 active; AID 540248;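 active = mean inhibition over three repeats above a set limit taken from the earlier primary screen, cut at about 37% in these data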;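 also: 0% = HTRA1 with DMSO and 100% = wells lacking HTRA1; inhibitors block probe binding so polarization drops and inhibition rises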
BSA probe FL = BSA probe counter-screen for TCR-CD3 inhibitors. shares compounds with TCR-CD3 inh. 10% of 1,200 active. TAMRA-labeled BSA probe fluorescence counterscreen. inhibition, % at 9.4 µM; in the data active = inhibition above about 23%;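 also: 0% = buffer low control and 100% = reference high control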
TCR-CD3 inh conf = TCR-CD3 interaction inhibition, confirmation; AID 652036; inhibition, % at 9.4 µM; shares compounds with TCR-CD3 inh; TAMRA-labeled TCR probe fluorescence binding assay; 48% of 1,200 active
mABHD4 conf = ABHD4 (mouse) inhibition, FP confirmation; 55% of 1,800 active; purified mABHD4, FP-Rh probe fluorescence polarization; shares compounds with mABHD4 FP; AID 720658; inhibition, % at 8.92 µM;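 active = mean inhibition across replicates above the hit cutoff set in the primary screen, cut at about 30% in these data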;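 also: 0% = wild-type ABHD4 with DMSO and 100% = catalytically dead S159A mutant with DMSO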
TDP2 confirm = human TDP2 inhibition, confirmation; shares compounds with TDP2 inh; recombinant human TDP2, absorbance read-out; inhibition, % at 12.8 µM; 22% of 1,100 active; in the data active = inhibition above about 25%;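 also: 0% = vehicle with enzyme and 100% = no enzyme buffer only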
SIAE inh conf = confirmation of human SIAE inhibitors; shares compounds with SIAE inh; SIAE FP-Rh activity-based probe, fluorescence polarization; inhibition, % at 9.66 µM; 13% of 2,300 active;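 active = mean inhibition of the replicates above the hit cutoff set in the primary screen, cut at about 17% in these data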;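 also: 0% = SIAE with DMSO and probe and 100% = probe without SIAE; inhibitors lower polarization as more probe stays unbound to SIAE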
Active calls of the source: *; . = not tested or not shown. Rows were chosen to be rich in hits. Some 2% of all compounds tested hit in one or more screens of this group. Rule as the data show it, unless noted: active = inhibition above about 19%; inactive = the rest.

SMILES	TDP2 inh	PAD4 inh	mABHD4 FP	HTRA1 inhibitor	SIAE inh	TCR-CD3 inh	HTRA1 conf	mABHD4 conf	SIAE inh conf	others
COc1ccc(S[C@]2(C(=O)NCc3ccccc3)CC(=O)N[C@@H]2c2ccc(OC)cc2)cc1	-19.3	.	-3.8	.	-1.7	.	.	.	.
COc1ccc2c(c1)cc(C(=O)N/N=C/c1c(O)c(C(=O)O)cc3ccccc13)n2C	-16.6	-8.2	18.6	54.6*	39.3*	36.6*	38.9*	.	5.6	BSA probe FL=-17.4;TCR-CD3 inh conf=44.9*
O=C(CCl)N1c2ccccc2Oc2ccc3ccccc3c21	6.3	.	62.4*	80.2*	22.0*	22.3*	-20.1	-8.6	-1.6
Nc1ncnc2c1ncn2[C@@H]1O[C@H](C(=O)N2CCN(c3nc4ccccc4o3)CC2)[C@@H](O)[C@H]1O	-6.8	.	1.1	.	0.9	-4.3	.	.	.
c1ccc(-c2ccnc3nc(N4CCN(c5ccccc5)CC4)nn23)cc1	-4.7	-0.3	1.4	-18.6	-4.1	8.3	.	.	.
C/C(=N\NC(=O)c1cc2ccccc2cc1O)c1cc2ccccc2o1	-12.3	-8.3	25.9	36.4*	17.2*	4.7	10.2	.	9.7
CC(C)NS(=O)(=O)c1ccc(NC(=O)C(C)OC(=O)CCCOc2ccccc2)cc1 (centres undefined)	0.7	.	-3.3	-6.9	-5.2	0.3	.	.	.
Cc1ccc(-c2c(NC(=O)c3ccccc3)nc3ncccn23)cc1	-8.5	.	-1.6	.	-2.1	.	.	.	.
CS/C(N)=N/N=C/c1cc(Br)cc(Br)c1O	-24.0	-0.2	-2.6	20.2	-1.9	35.4*	.	.	.	BSA probe FL=13.8;TCR-CD3 inh conf=35.7*
O=C1C(Cl)=C(NC(=O)c2ccccc2)C(=O)C(Cl)=C1NC(=O)c1ccccc1	59.2*	50.5*	63.8*	37.1*	3.2	-7.9	-2.5	70.8*	.	TDP2 confirm=33.3*
Cc1cc(C)cc(N=Cc2ccc([N+](=O)[O-])s2)c1	14.3	-6.0	9.2	16.5	0.4	-1.6	.	.	.
NC(=O)c1ccc(O)c2ncccc12	-6.8	.	-11.5	.	-2.2	.	.	.	.
CCNc1ccc(Br)cc(C(=O)/C=C/c2ccc(Cl)cc2Cl)c1=O	-1.3	-3.4	35.2*	64.0*	17.3*	-2.2	58.6*	31.0*	8.1
C(=N\Nc1nc2ccccc2[nH]1)/c1c[nH]c2ccccc12	-5.7	-5.5	13.6	38.1*	20.6*	4.4	20.6	.	32.6*
CCOc1ccc(N=Nc2ccc(O)c3ncccc23)cc1	5.2	.	14.4	35.6	10.0	-1.5	.	.	.
NNC(=O)c1oc2nc(-c3cccs3)cc(-c3ccco3)c2c1N	-11.9	-10.7	19.8	57.0*	54.9*	13.5	48.1*	.	74.7*
O=C1CCCC(O)=C1N=Nc1ccc(C(=O)O)cc1	-13.4	4.5	29.4	39.7*	66.2*	18.2	12.2	.	-2.0
COc1ccc(OCCC(=O)OCC(=O)c2ccc[nH]2)cc1	3.3	-10.6	0.7	8.4	-0.9	5.5	.	.	.
Cc1cc(-c2cc(NC(=O)Cc3c(C)[nH]c4ccccc34)ccc2Nc2cccnc2)ccc1F	8.5	.	19.6	.	7.2	-5.5	.	.	.
O=C(COC(=O)/C=C/c1ccccc1)NCCc1ccc(F)cc1	-11.1	-3.8	1.6	-5.7	4.1	-0.5	.	.	.
COc1ccc(/C=N/NC(=O)c2cc(O)c(O)c(O)c2)cc1Cn1cc([N+](=O)[O-])cn1	4.3	.	28.1	71.6*	46.0*	62.6*	82.1*	.	1.9	BSA probe FL=-9.7;TCR-CD3 inh conf=77.7*
COc1ccc(NC(=O)Nc2ccccc2OC)cc1	2.1	7.2	-3.4	-1.0	0.7	1.9	.	.	.
CC(=O)Nc1ccc(/C=N/NC(=O)c2cc(-c3ccco3)nc3ccccc23)cc1	-9.8	-2.7	-49.5	-25.5	-75.5	2.2	.	.	.
CN(C)S(=O)(=O)c1cccc(NC(=S)N/N=C/c2ccc(O)c(O)c2O)c1	3.7	.	32.0*	44.8*	35.2*	50.6*	49.4*	81.9*	27.4*
Cc1ccc([N+](=O)[O-])cc1-c1[nH]c(-c2ccc(O)c(O)c2)nc1-c1ccccc1	-5.1	-4.6	26.9	68.6*	34.3*	11.3	85.3*	.	-17.1
SMILES	TDP2 inh	PAD4 inh	mABHD4 FP	HTRA1 inhibitor	SIAE inh	TCR-CD3 inh	HTRA1 conf	mABHD4 conf	SIAE inh conf	others
Cn1c(O)c(/C=N/NC(=O)c2cc3ccccc3cc2O)c2ccccc21	-3.1	0.8	39.8*	54.4*	22.8*	50.0*	54.7*	44.3*	9.8	BSA probe FL=-12.9;TCR-CD3 inh conf=53.3*
CCOC(=O)C(C(=O)OCC)c1cc(Br)c2noc3c2c1C(=O)c1ccccc1-3	6.1	1.5	21.7	47.5*	22.3*	8.1	25.1	.	-1.8
O=C(c1ccccc1)c1ccc2nc(-c3ccco3)c(-c3ccco3)nc2c1	15.1	-13.6	43.7*	45.4*	25.0*	13.4	191.0*	20.7	0.7
CN1CCc2c(c3ccccc3n2Cc2ccccc2)C1	-3.7	-2.1	-6.7	-2.9	7.1	-6.9	.	.	.	BSA probe FL=1.9;TCR-CD3 inh conf=3.2
COc1cccc2c1nc(C)c1cc(C)oc12	0.0	-4.8	11.7	-3.3	3.1	3.3	.	.	.
Cc1cccc(Oc2coc3cc(O)ccc3c2=O)c1	-5.9	7.0	-0.1	1.3	-4.5	4.3	.	.	.
O=C1C=C(N2CCOCC2)c2cccc3cccc1c23	-0.1	.	82.9*	43.4*	46.5*	79.0*	8.1	2.5	-2.2	BSA probe FL=7.3;TCR-CD3 inh conf=3.1
COc1ccc(O)c(/C=N/NC(=S)Nc2cccc(S(=O)(=O)N(C)C)c2)c1	5.8	-0.8	2.6	38.4*	32.7*	13.7	19.2	.	-5.5
CC(C)C[C@H]1COc2cc(Br)ccc2S(=O)(=O)N1Cc1cn(CCC2OCCCO2)nn1	-1.7	.	3.9	.	3.0	.	.	.	.

Compound activity deposited in PubChem BioAssay by The Scripps Research Institute Molecular Screening Center.
